Data as given in ChEMBL document CHEMBL1131231, “New azole antifungals. 2. Synthesis and antifungal activity of heterocyclecarboxamide derivatives of 3-amino-2-aryl-1-azolyl-2-butanol” (1998).
Converted amounts (≈) assume the structure as drawn.

Key:
[1] = system: Candida albicans; test: In vivo antifungal activity against murine candidosis model after peroral administration with 1 mg/kg at various time intervals. (percent protection for 100% mortality with untreated group); type: functional; conditions: route oral
Procedure, shortened: (§1)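 Male mice, groups of 10, infected iv with 0.2 mL Candida albicans at (2–8) × 10⁷ cfu/mL. Oral suspension in 1% Tween + 0.2% carboxymethylcellulose in water, given 1, 4 and 24 h post-infection; vehicle controls and a fluconazole group at the same dose. Survival scored on days 1, 2, 3, 5, 7, 9, reported as % surviving on the day untreated, or fluconazole-treated, mortality reached 100%.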

[2] = system: Candida albicans; test: In vivo antifungal activity against murine candidosis model after peroral administration with 1 mg/kg at various time intervals. (percent protection for 100% mortality with fluconazole-treated group.); type: functional; conditions: route oral; procedure, shortened: as §1
[3] = The compound was tested in vitro for antifungal activity against 10 yeasts.; type: functional
Procedure, shortened: (§2)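 Agar dilution on Kimmig's agar with 0.5% glycerol; ATCC or clinical isolates, inocula at 10⁵ cfu/mL. Drugs from 800 μg/mL stock in 50% ethanol, 2-fold serial dilutions 80 to 0.03 μg/mL in plates. Incubated 25 °C, 48 h for yeasts, 120 h for filamentous fungi. Value is geometric mean of MICs (μg/mL); >80 taken as 160, ≤0.03 as 0.03.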

[4] = The compound was tested in vitro for antifungal activity against 6 filamentous fungi.; type: functional; procedure, shortened: as §2
[5] = system: Candida albicans; test: In vivo antifungal activity against murine candidosis model after peroral administration with 0.5 mg/kg at various time intervals. (percent protection for 100% mortality with untreated group); type: functional; conditions: route oral; procedure, shortened: as §1
[6] = system: Candida albicans; test: In vivo antifungal activity against murine candidosis model after peroral administration with 0.5 mg/kg at various time intervals. (percent protection for 100% mortality with fluconazole-treated group.); type: functional; conditions: route oral; procedure, shortened: as §1
[7] = In vivo antifungal activity against murine candidosis model after peroral administration with 1 mg/kg for 5 days.(percent protection for 100% mortality with untreated group); type: functional, Mus musculus; conditions: route oral
Procedure, shortened: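 Second murine systemic Candida albicans model. Mice, n = 10 per group, dosed orally once daily for 5 days after infection. Animals observed for 65 days, with survival rate as read-out and vehicle controls included. Reported as % protection on the day of 100% mortality in the untreated group or in the fluconazole-treated group.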

C[C@@H](n1cnc2cc(-c3ccc(C(=N)NC#N)cc3)sc2c1=O)[C@](O)(Cn1cncn1)c1ccc(F)cc1F
Protection [1]: 100%
Protection [2]: <20%
MIC [3]: 2.7 µg/mL (≈ 4.94 µM)
MIC [4]: 80 µg/mL (≈ 146 µM)

CSc1ccc(-c2cc3ncn([C@H](C)[C@](O)(Cn4cncn4)c4ccc(F)cc4F)c(=O)c3s2)cc1
Protection [1]: 30%
Protection [2]: 0%
MIC [3]: 5.5 µg/mL (≈ 10.5 µM)
MIC [4]: > 80 µg/mL

C[C@@H](n1cnc2cc(-c3ccc([N+](=O)[O-])cc3)sc2c1=O)[C@](O)(Cn1cncn1)c1ccc(F)cc1F
Protection [1]: 100%
Protection [2]: 90%
MIC [3]: 5.9 µg/mL (≈ 11.2 µM)
MIC [4]: > 80 µg/mL

C[C@@H](n1cnc2cc(-c3ccc(F)cc3)sc2c1=O)[C@](O)(Cn1cncn1)c1ccc(F)cc1F
Protection [1]: 100%
Protection [2]: 100%
MIC [3]: 0.4 µg/mL (≈ 0.804 µM)
MIC [4]: 2.2 µg/mL (≈ 4.42 µM)

C[C@@H](NC(=O)c1cnn(-c2ccc(Cl)cc2)c1C1CC1)[C@](O)(Cn1cncn1)c1ccc(F)cc1F
Protection [1]: 100%
Protection [2]: 0%
MIC [3]: 1.8 µg/mL (≈ 3.51 µM)
MIC [4]: > 80 µg/mL

Cc1c(S(=O)(=O)c2ccc(Cl)cc2)csc1C(=O)N[C@H](C)[C@](O)(Cn1cncn1)c1ccc(F)cc1F
Protection [1]: 70%
Protection [2]: 0%
MIC [3]: 1.6 µg/mL (≈ 2.82 µM)
MIC [4]: 11 µg/mL (≈ 19.4 µM)

Cc1c(C(=O)N[C@H](C)[C@](O)(Cn2cncn2)c2ccc(F)cc2F)cnn1-c1ccc(Cl)cc1
Protection [1]: 80%
Protection [2]: 60%
MIC [3]: 1.8 µg/mL (≈ 3.7 µM)
MIC [4]: 16 µg/mL (≈ 32.9 µM)

CC(C)c1c(C(=O)N[C@H](C)[C@](O)(Cn2cncn2)c2ccc(F)cc2F)cnn1-c1ccc(Cl)cc1
Protection [1]: 60%
Protection [2]: 0%
MIC [3]: 3.3 µg/mL (≈ 6.41 µM)
MIC [4]: > 80 µg/mL

Cc1c(C(=O)N[C@H](C)[C@](O)(Cn2cncn2)c2ccc(F)cc2F)cnn1-c1ccccc1Cl
Protection [1]: 0%
Protection [2]: 0%
MIC [3]: 11 µg/mL (≈ 22.6 µM)
MIC [4]: > 80 µg/mL

Cc1c(C(=O)N[C@H](C)[C@](O)(Cn2cncn2)c2ccc(F)cc2F)cnn1-c1c(Cl)cccc1Cl
Protection [1]: 0%
Protection [2]: 0%
MIC [3]: 21 µg/mL (≈ 40.3 µM)
MIC [4]: > 80 µg/mL

C[C@@H](NC(=O)c1cnn(-c2ccc(Cl)cc2)c1N)[C@](O)(Cn1cncn1)c1ccc(F)cc1F
Protection [1]: 80%
Protection [2]: 0%
MIC [3]: 2.7 µg/mL (≈ 5.53 µM)
MIC [4]: 45 µg/mL (≈ 92.2 µM)

Cc1c(C(=O)N[C@H](C)[C@](O)(Cn2cncn2)c2ccc(F)cc2F)cnn1-c1ccc(C(F)(F)F)cc1
Protection [1]: 100%
Protection [2]: 80%
MIC [3]: 1.7 µg/mL (≈ 3.27 µM)
MIC [4]: 13 µg/mL (≈ 25 µM)

Cc1c(C(=O)N[C@H](C)[C@](O)(Cn2cncn2)c2ccc(F)cc2F)cnn1-c1ccc(OC(F)(F)F)cc1
Protection [1]: 100%
Protection [2]: 80%
MIC [3]: 2.6 µg/mL (≈ 4.85 µM)
MIC [4]: 5.6 µg/mL (≈ 10.4 µM)

C[C@@H](n1cnc2cc(-c3ccc(C(=N)NO)cc3)sc2c1=O)[C@](O)(Cn1cncn1)c1ccc(F)cc1F
Protection [1]: 90%
Protection [2]: 0%
MIC [3]: 2.4 µg/mL (≈ 4.46 µM)
MIC [4]: > 80 µg/mL

CCCc1c(C(=O)N[C@H](C)[C@](O)(Cn2cncn2)c2ccc(F)cc2F)cnn1-c1ccc(Cl)cc1
Protection [1]: 100%
Protection [2]: 0%
MIC [3]: 1.9 µg/mL (≈ 3.69 µM)
MIC [4]: 36 µg/mL (≈ 69.9 µM)

Cc1c(C(=O)N[C@H](C)[C@](O)(Cn2cncn2)c2ccc(F)cc2F)cnc2cc(-c3ccc(Cl)cc3)nn12
Protection [1]: 100%
Protection [2]: 0%
MIC [3]: 1.4 µg/mL (≈ 2.6 µM)
MIC [4]: 6.3 µg/mL (≈ 11.7 µM)

CC(=O)ONC(=N)c1ccc(-c2cc3ncn([C@H](C)[C@](O)(Cn4cncn4)c4ccc(F)cc4F)c(=O)c3s2)cc1
Protection [1]: 60%
Protection [2]: 0%
MIC [3]: 3.7 µg/mL (≈ 6.38 µM)
MIC [4]: 36 µg/mL (≈ 62.1 µM)

C[C@@H](NC(=O)c1cnn(-c2ccc(Cl)cc2)c1)[C@](O)(Cn1cncn1)c1ccc(F)cc1F
Protection [1]: 100%
Protection [2]: 50%
MIC [3]: 1.9 µg/mL (≈ 4.02 µM)
MIC [4]: > 80 µg/mL

Cc1nn(-c2ccc(Cl)cc2)c(C)c1C(=O)N[C@H](C)[C@](O)(Cn1cncn1)c1ccc(F)cc1F
Protection [1]: 90%
Protection [2]: 20%
MIC [3]: 1.5 µg/mL (≈ 2.99 µM)
MIC [4]: 8.9 µg/mL (≈ 17.8 µM)

C[C@@H](n1cnc2cc(-c3ccc(C4=NCCO4)cc3)sc2c1=O)[C@](O)(Cn1cncn1)c1ccc(F)cc1F
Protection [1]: 100%
Protection [2]: 20%
MIC [3]: 1.9 µg/mL (≈ 3.46 µM)
MIC [4]: > 80 µg/mL

COc1ccc(-n2ncc(C(=O)N[C@H](C)[C@](O)(Cn3cncn3)c3ccc(F)cc3F)c2C)cc1
Protection [1]: 0%
Protection [2]: 0%
MIC [3]: 6.1 µg/mL (≈ 12.6 µM)
MIC [4]: 23 µg/mL (≈ 47.7 µM)

Cc1c(C(=O)N[C@H](C)[C@](O)(Cn2cncn2)c2ccc(F)cc2F)cnn1-c1ccc(Br)cc1
Protection [1]: 100%
Protection [2]: 50%
MIC [3]: 2 µg/mL (≈ 3.76 µM)
MIC [4]: 13 µg/mL (≈ 24.5 µM)

C[C@@H](n1cnc2cc(-c3ccc(S(C)(=O)=O)cc3)sc2c1=O)[C@](O)(Cn1cncn1)c1ccc(F)cc1F
Protection [1]: 40%
Protection [2]: 0%
MIC [3]: 2.3 µg/mL (≈ 4.12 µM)
MIC [4]: > 80 µg/mL

Cc1cc2ncc(C(=O)N[C@H](C)[C@](O)(Cn3cncn3)c3ccc(F)cc3F)c(C)n2n1
Protection [1]: 20%
Protection [2]: 0%
MIC [3]: 70 µg/mL (≈ 159 µM)
MIC [4]: > 80 µg/mL

C[C@@H](NC(=O)c1cnn(-c2ccc(C(F)(F)F)cc2)c1C(F)(F)F)[C@](O)(Cn1cncn1)c1ccc(F)cc1F
Protection [1]: 60%
Protection [2]: 0%
MIC [3]: 1.8 µg/mL (≈ 3.13 µM)
MIC [4]: 13 µg/mL (≈ 22.6 µM)

C[C@@H](NC(=O)c1cnn(-c2ccc(Cl)cc2)c1C(F)(F)F)[C@](O)(Cn1cncn1)c1ccc(F)cc1F
Protection [1]: 100%
Protection [2]: 50%
MIC [3]: 1.2 µg/mL (≈ 2.22 µM)
MIC [4]: 7.1 µg/mL (≈ 13.1 µM)

Cc1c(C(=O)N[C@H](C)[C@](O)(Cn2cncn2)c2ccc(F)cc2F)cnn1-c1cc(Cl)cc(Cl)c1
Protection [1]: 20%
Protection [2]: 0%
MIC [3]: 19 µg/mL (≈ 36.4 µM)
MIC [4]: > 80 µg/mL

C[C@@H](n1cnc2cc(-c3ccc(C(N)=O)cc3)sc2c1=O)[C@](O)(Cn1cncn1)c1ccc(F)cc1F
Protection [1]: 100%
Protection [2]: 20%
MIC [3]: 1.3 µg/mL (≈ 2.49 µM)
MIC [4]: 45 µg/mL (≈ 86.1 µM)

Cc1c(C(=O)N[C@H](C)[C@](O)(Cn2cncn2)c2ccc(F)cc2F)cnn1-c1ccc(F)cc1F
Protection [1]: 0%
Protection [2]: 0%
MIC [3]: 5.3 µg/mL (≈ 10.9 µM)
MIC [4]: 63 µg/mL (≈ 129 µM)

Cc1nc(-c2ccc(C(C)(C)C)cc2)sc1C(=O)N[C@H](C)[C@](O)(Cn1cncn1)c1ccc(F)cc1F
Protection [5]: 0%
MIC [3]: 2.1 µg/mL (≈ 4 µM)
MIC [4]: 8.9 µg/mL (≈ 16.9 µM)
Protection [6]: 0%

Cc1nc(Oc2ccc(Cl)cc2)sc1C(=O)N[C@H](C)[C@](O)(Cn1cncn1)c1ccc(F)cc1F
Protection [5]: 10%
MIC [3]: 1.5 µg/mL (≈ 2.88 µM)
MIC [4]: 4 µg/mL (≈ 7.69 µM)
Protection [6]: 0%

Cc1nc(-c2ccc(Br)cc2)sc1C(=O)N[C@H](C)[C@](O)(Cn1cncn1)c1ccc(F)cc1F
Protection [5]: 100%
MIC [3]: 0.6 µg/mL (≈ 1.09 µM)
MIC [4]: 1.8 µg/mL (≈ 3.28 µM)
Protection [6]: 90%

C[C@@H](NC(=O)c1cccc(-c2ccc(Cl)cc2)c1)[C@](O)(Cn1cncn1)c1ccc(F)cc1F
Protection [5]: 40%
MIC [3]: 0.3 µg/mL (≈ 0.621 µM)
MIC [4]: > 80 µg/mL
Protection [6]: 0%

Cc1oc(-c2ccc(Cl)cc2)cc1C(=O)N[C@H](C)[C@](O)(Cn1cncn1)c1ccc(F)cc1F
Protection [5]: 100%
MIC [3]: 0.9 µg/mL (≈ 1.85 µM)
MIC [4]: 10 µg/mL (≈ 20.5 µM)
Protection [6]: 0%

OC(Cn1cncn1)(Cn1cncn1)c1ccc(F)cc1F [FLUCONAZOLE]
Protection [5]: 100%
Protection [7]: 100%
MIC [3]: 30 µg/mL (≈ 98 µM)
MIC [4]: > 80 µg/mL

C[C@@H](NC(=O)c1nc(-c2ccc(Cl)cc2)ns1)[C@](O)(Cn1cncn1)c1ccc(F)cc1F
Protection [5]: 10%
MIC [3]: 11 µg/mL (≈ 22.4 µM)
MIC [4]: > 80 µg/mL
Protection [6]: 0%

Cc1c(C(=O)N[C@H](C)[C@](O)(Cn2cncn2)c2ccc(F)cc2F)cnn1-c1cccc(C(F)(F)F)c1
Protection [1]: 100%
Protection [2]: 0%
MIC [3]: 4.6 µg/mL (≈ 8.84 µM)
MIC [4]: 20 µg/mL (≈ 38.4 µM)

C[C@@H](NC(=O)c1noc(-c2ccc(Cl)cc2)n1)[C@](O)(Cn1cncn1)c1ccc(F)cc1F
Protection [5]: 100%
MIC [3]: 2.1 µg/mL (≈ 4.42 µM)
MIC [4]: 32 µg/mL (≈ 67.4 µM)
Protection [6]: 10%

C[C@@H](NC(=O)c1ccc(Cl)cc1)[C@](O)(Cn1cncn1)c1ccc(F)cc1F
Protection [5]: 0%
MIC [3]: 3.9 µg/mL (≈ 9.59 µM)
MIC [4]: 11 µg/mL (≈ 27 µM)
Protection [6]: 0%

C[C@@H](NC(=O)c1nc(-c2ccc(Cl)cc2)no1)[C@](O)(Cn1cncn1)c1ccc(F)cc1F
Protection [5]: 80%
MIC [3]: 2.1 µg/mL (≈ 4.42 µM)
MIC [4]: 80 µg/mL (≈ 168 µM)
Protection [6]: 10%

C[C@@H](NC(=O)c1cnn(-c2ccc(Cl)cc2)c1C(C)(C)C)[C@](O)(Cn1cncn1)c1ccc(F)cc1F
Protection [1]: 0%
Protection [2]: 0%
MIC [3]: 4.6 µg/mL (≈ 8.7 µM)
MIC [4]: > 80 µg/mL

C[C@@H](NC(=O)c1ccn(-c2ccc(Cl)cc2)c1)[C@](O)(Cn1cncn1)c1ccc(F)cc1F
Protection [5]: 0%
MIC [3]: 1.2 µg/mL (≈ 2.54 µM)
MIC [4]: 17 µg/mL (≈ 36 µM)
Protection [6]: 0%
